Measured values published in ChEMBL document CHEMBL1208718, “Rational design of a novel peripherally-restricted, orally active CB(1) cannabinoid antagonist containing a 2,3-diarylpyrrole motif” (Bioorg Med Chem Lett, 2010).
pEC50, pIC50: −log10 of the molar value.

Experiments:
[1] = system: Mus musculus; experiment: Reversal of CP-55940-induced hypothermia in po dosed mouse; format: functional
Method in brief: (§1)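 Mice dosed orally with antagonist, then challenged with CP55940 0.3 mg/kg ip to induce hypothermia. Reversal scored as DE50 (mg/kg po) or as % reversal at a single oral dose.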

[2] = molecular target: T1, Cannabinoid receptor 2 (Rattus norvegicus) (UniProt Q9QZN9); experiment: Binding affinity to CB2 receptor in rat spleen homogenates at 1 uM; format: tissue-based
T1 sequence (whole entry): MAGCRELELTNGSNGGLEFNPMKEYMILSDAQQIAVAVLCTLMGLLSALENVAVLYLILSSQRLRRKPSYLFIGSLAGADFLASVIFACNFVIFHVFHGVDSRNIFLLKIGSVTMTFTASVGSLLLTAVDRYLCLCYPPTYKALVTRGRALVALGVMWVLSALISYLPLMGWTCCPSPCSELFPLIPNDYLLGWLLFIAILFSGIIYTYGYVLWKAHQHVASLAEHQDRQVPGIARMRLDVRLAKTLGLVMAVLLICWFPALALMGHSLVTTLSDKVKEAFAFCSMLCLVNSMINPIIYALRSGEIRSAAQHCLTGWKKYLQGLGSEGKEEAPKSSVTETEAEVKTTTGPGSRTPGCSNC

[3] = system: Mus musculus; experiment: Reversal of CP-55940-induced inhibition of intestinal transit in po dosed mouse; format: functional
Method in brief: (§2)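 Mice dosed orally with antagonist, then given CP55940 0.15 mg/kg ip to inhibit intestinal transit. Reversal scored as DE50 (mg/kg po) or as % reversal at a single oral dose.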

[4] = system: Mus musculus; experiment: Ex vivo displacement of [3H]CP-55940 from mouse brain homogenates without cerebellum at 10 mg/kg, iv after 30 mins; format: functional
Method in brief: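 Mice dosed iv at 10 mg/kg and killed by decapitation 30 min later. Brain homogenized without cerebellum, and inhibition of [3H]-CP55940 binding measured in the homogenate.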

[5] = molecular target: Cannabinoid receptor 1 (Rattus norvegicus, UniProt P20272); experiment: Binding affinity to CB1 receptor in rat brain synaptosomal membranes; format: cell membranes
Cannabinoid receptor 1 (Rattus norvegicus, UniProt P20272), sequence (P20272 whole entry): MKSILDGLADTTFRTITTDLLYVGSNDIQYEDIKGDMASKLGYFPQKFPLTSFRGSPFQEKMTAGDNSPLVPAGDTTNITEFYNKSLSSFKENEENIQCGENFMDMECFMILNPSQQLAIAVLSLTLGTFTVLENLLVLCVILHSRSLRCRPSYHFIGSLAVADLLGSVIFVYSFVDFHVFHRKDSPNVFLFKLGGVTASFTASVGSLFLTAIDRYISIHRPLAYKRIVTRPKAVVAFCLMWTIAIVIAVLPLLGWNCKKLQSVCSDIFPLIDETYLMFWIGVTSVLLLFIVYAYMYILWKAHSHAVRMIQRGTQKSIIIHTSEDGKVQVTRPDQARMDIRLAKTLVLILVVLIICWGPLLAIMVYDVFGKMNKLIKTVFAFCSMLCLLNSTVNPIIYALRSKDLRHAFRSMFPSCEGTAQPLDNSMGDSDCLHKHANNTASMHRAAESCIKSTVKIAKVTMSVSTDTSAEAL

[6] = Oral bioavailability in Swiss CD1 mouse at 10 mg/kg; conditions: in vivo
[7] = Drug level in Swiss CD1 mouse brain assessed per gram of tissue at 10 mg/kg, po after 6 hrs; format: ADME, organism-based; parameters: dose 10 mg/kg, route oral; conditions: read-out: Drug uptake
Method in brief: (§3)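 Male Swiss CD1 mice received a single oral 10 mg/kg dose. Drug levels were measured in plasma (ng/mL) and brain (ng/g tissue) over 24 h.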

[8] = system: Liver microsomes; experiment: Metabolic stability in rat liver microsomes at 5 uM after 10 mins by HPLC analysis in presence of NADPH; format: ADME, Microsome
Method in brief: (§4)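 Hepatic microsomal fractions from mouse, rat and human were used at 1 mg/mL microsomal protein, with 10 min incubation of substrate.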

[9] = molecular target: T2, Cannabinoid receptor 1 (Homo sapiens, UniProt P21554); experiment: Antagonist activity at CB1 receptor in forskolin-stimulated human U373-MG cells assessed as inhibition of CP-55940-induced cAMP accumulation; format: functional, cell-based, U-373MG ATCC
T2 sequence (P21554 whole entry): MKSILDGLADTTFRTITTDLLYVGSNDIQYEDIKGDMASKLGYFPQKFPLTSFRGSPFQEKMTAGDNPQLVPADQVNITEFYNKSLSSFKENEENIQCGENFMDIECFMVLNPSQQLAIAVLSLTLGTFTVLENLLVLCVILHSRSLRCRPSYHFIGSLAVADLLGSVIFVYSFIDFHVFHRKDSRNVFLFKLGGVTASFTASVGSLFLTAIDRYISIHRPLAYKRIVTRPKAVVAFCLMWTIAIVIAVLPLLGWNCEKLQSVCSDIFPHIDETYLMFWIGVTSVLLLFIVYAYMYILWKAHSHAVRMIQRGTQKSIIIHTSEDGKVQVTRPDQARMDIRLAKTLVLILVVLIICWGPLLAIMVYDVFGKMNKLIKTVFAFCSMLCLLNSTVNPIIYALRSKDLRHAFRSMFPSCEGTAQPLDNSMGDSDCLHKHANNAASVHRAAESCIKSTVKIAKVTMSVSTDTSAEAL
Method in brief: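 Human U373-MG cells; forskolin-stimulated cAMP accumulation was inhibited with CP55940, and the antagonist was tested over a range of concentrations for reversal of that inhibition. The EC50 was derived from the concentration–response.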

[10] = system: Liver microsomes; experiment: Metabolic stability in human liver microsomes at 5 uM after 10 mins by HPLC analysis in presence of NADPH; format: ADME, Microsome; method in brief: as §4
[11] = Cmax in Swiss CD1 mouse at 10 mg/kg, po after 2 hrs; format: ADME, organism-based; parameters: dose 10 mg/kg, route oral; conditions: in vivo; method in brief: as §3
[12] = AUC (0 to 24 hrs) ratio in brain to plasma of Swiss CD1 mouse at 10 mg/kg, po; format: ADME, organism-based; parameters: dose 10 mg/kg, route oral
[13] = molecular target: T2, Cannabinoid receptor 1; experiment: Inhibition of human recombinant CB1 receptor expressed in CHO cells; format: cell-based
[14] = Metabolic stability in mouse liver microsomes at 5 uM after 10 mins by HPLC analysis in presence of NADPH; format: ADME, Microsome; method in brief: as §4
[15] = system: Mus musculus; experiment: Reversal of CP-55940-induced hypothermia in po dosed mouse at 30 mg/kg, po; format: functional; method in brief: as §1
[16] = system: Mus musculus; experiment: Reversal of CP-55940-induced inhibition of intestinal transit in mouse at 10 mg/kg, po; format: functional; parameters: scale not given: the % may be the effect or the level left; method in brief: as §2

Structure (SMILES)	inhibition [2] [%]	inhibition in vivo at 10 mg/kg [4] [%]	pIC50 [5]	further results
Cc1c(C(=O)NN2CCCCC2)nn(-c2ccc(Cl)cc2Cl)c1-c1ccc(Cl)cc1 [RIMONABANT]	66	100	–	ED50 [1]: 0.6 mg/kg; ED50 [3]: 1 mg/kg
Cn1c(C(=O)N2CCC(C(N)=O)(N3CCCCC3)CC2)cc(-c2ccc(Cl)cc2Cl)c1-c1ccc(Cl)cc1	48	96	9.70	–
Cn1c(C(=O)N2CCC(C(N)=O)(N3CCOCC3)CC2)cc(-c2ccc(Cl)cc2Cl)c1-c1ccc(Cl)cc1	42	32	7.47	–
CS(=O)(=O)CCn1c(C(=O)N2CCC(C(N)=O)(N3CCCCC3)CC2)cc(-c2ccc(Cl)cc2Cl)c1-c1ccc(Cl)cc1	26	19	9.40	–
NC(=O)C1(N2CCCCC2)CCN(C(=O)c2cc(-c3ccc(Cl)cc3Cl)c(-c3ccc(Cl)cc3)n2CCC(=O)O)CC1	14	–	6.74	–
CS(=O)(=O)NCCCn1c(C(=O)N2CCC(C(N)=O)(N3CCC(F)(F)CC3)CC2)cc(-c2ccc(Cl)cc2Cl)c1-c1ccc(Cl)cc1	39	28	9.00	bioavailability [6]: 37%; ED50 [3]: 2.4 mg/kg; concentration at 6 h [7]: 6.4 ng/g; Stability [8]: Stable; pEC50 [9]: 7.82; Stability [10]: Stable; Cmax [11]: 570 ng/mL; Kp [12]: 0.01; pIC50 [13]: 8.85; Stability [14]: Stable; Activity [15]: 0%
Cn1c(C(=O)N2CCC(C(N)=O)(c3ccccc3)CC2)cc(-c2ccc(Cl)cc2Cl)c1-c1ccc(Cl)cc1	17	86	9.15	–
CS(=O)(=O)NCCCn1c(C(=O)N2CCC(C(N)=O)(N3CCCCC3)CC2)cc(-c2ccc(Cl)cc2Cl)c1-c1ccc(Cl)cc1	16	18	8.85	Activity [16]: 51%; Activity [15]: 1%
CC(C)(CCCn1c(C(=O)N2CCC(C(N)=O)(N3CCCCC3)CC2)cc(-c2ccc(Cl)cc2Cl)c1-c1ccc(Cl)cc1)C(=O)O	52	–	6.80	–
N#CCCn1c(C(=O)N2CCC(C(N)=O)(N3CCCCC3)CC2)cc(-c2ccc(Cl)cc2Cl)c1-c1ccc(Cl)cc1	18	39	8.10	–
CC1(C)CCN(C2(C(N)=O)CCN(C(=O)c3cc(-c4ccc(Cl)cc4Cl)c(-c4ccc(Cl)cc4)n3CCCNS(C)(=O)=O)CC2)CC1	27	33	8.37	ED50 [3]: 4.1 mg/kg; Activity [15]: 0%
